PKD1 inh: PKD1 (human) kinase inhibition; PKD1 kinase fluorescence polarization assay; 200,000 compounds, 0.056% hits; inhibition, % (no concentration beside the values); in the data active means inhibition above about 50%
ARFGAP1 inhibitor: inhibits rat ARF GTPase activating protein 1; Q62848; 360,000 compounds, 0.26% hits; inhibition, % at 16.5 µM; Arfgap1-stimulated ARF1 GTP hydrolysis, GDP FP detection; AID 651572;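 active means inhibition above a per-plate limit, mean inhibition of low control wells plus 3 SD, cut at about 25% in these data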;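 further: 0% = DMSO wells with enzyme and 100% = wells lacking Arfgap1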
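Material: rat Arfgap1 catalytic domain, aa 1-136; also added: human ARF1(Δ1-17)-GTP substrate; compound dosing: one concentration, 16.5 µM, DMSO 1.26%; incubation: GTP hydrolysis reaction 2 h at 25 °C; measured by: Tracer-displacement fluorescence polarization with EDTA stop, 620/688 nm; evaluation: % inhibition from polarization; repeats: one replicate per compound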
PP5 primary: blocks human protein phosphatase 5 activity | 320,000 compounds, 0.18% hits | P53041 | purified PP5c, OMFP substrate fluorescence | inhibition, % at 6.7 µM;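 active means inhibition above the campaign's mean inhibition across all tested compounds plus 3 SD, cut at about 9.5% in these data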;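 further: 0% = DMSO only and 100% = 100 µM cantharidin control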
ASAP1 GAP inh: ASAP1 ArfGAP inhibition | 360,000 compounds, 0.19% hits | inhibition, % at 16.5 µM | ASAP1-stimulated ARF1 GTP hydrolysis, GDP FP detection | AID 624377 | Q9ULH1; in the data active means inhibition above about 25%;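 further: 0% = vehicle with enzyme and substrate and 100% = no enzyme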
ARFGAP1 inh conf: rat ARFGAP1 inhibition, confirmed | shares compounds with ARFGAP1 inhibitor | ARFGAP1-stimulated ARF1 GTP hydrolysis, GDP tracer FP | inhibition, % at 16.5 µM | 890 compounds, 30% hits | AID 651608;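 active means average inhibition over triplicates above the hit cutoff set in the earlier primary screen, cut at about 25% in these data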;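 further: 0% = Arfgap1 plus ARF1-GTP with DMSO and 100% = wells lacking Arfgap1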
The depositor's hits bear a star; . = not tested or not shown. The list is not random: actives were taken first. Their share in the collection is about 0.54%.

SMILES	PKD1 inh	ARFGAP1 inhibitor	PP5 primary	ASAP1 GAP inh	ARFGAP1 inh conf
COc1ccc(CN2C(=O)CN(S(C)(=O)=O)CC2(C)C(=O)Nc2ccc3c(c2)OCCO3)cc1OC (stereo unspecified)	.	-1	.	-4	.
COc1ccc(-n2cc(CN(C)C(C)c3ccncn3)c(-c3cccc(F)c3)n2)cc1 (stereo unspecified)	-4	27*	2	7	4
C=CCNc1nc(-c2sc(NC(=O)C(C)(C)C)nc2C)c(-n2cc(-c3ccccc3)nn2)s1	.	14	.	-3	.
Cc1cccc(N2CCN(C(=O)Cc3ccc(-n4c(=O)[nH]c5ccsc5c4=O)cc3)CC2)c1C	-4	-14	1	-3	.
NC1=NC(=O)/C(=C/c2cccc(-c3ccc(S(N)(=O)=O)cc3)c2)S1	.	28*	0	-3	5
Cc1ccc(S(=O)(=O)N(Cc2ccccc2F)C(=O)N2CCN(C)CC2)cc1	.	29*	-3	-3	6
Cc1cccc(N2C(=O)C(Oc3ccc(Cl)cc3Cl)C2C(=O)O)c1C (stereo unspecified)	-8	25*	0	3	-7
Cc1nc([N+](=O)[O-])cn1CC(Cl)Cn1cc([N+](=O)[O-])nc1C	.	12	.	12	.
COc1ccc2[nH]c(C(=O)N/N=C/c3ccccc3OC)cc2c1	.	12	4	14	.
COc1ccccc1NC(=O)CSc1nc(=O)n2cc(C)ccc2n1	.	31*	2	0	23
COc1cccc(/C=N/Nc2cc(N3CCOCC3)ncn2)c1O	.	29*	4	4	43*
COC(=O)[C@H]1[C@H]2C[C@@H]3c4[nH]c5cc(OC)ccc5c4CCN3C[C@H]2C[C@@H](OC(=O)c2cc(OC)c(OC)c(OC)c2)[C@@H]1OC	.	28*	3	6	3
Cc1sc2ncnc(SCC(=O)Nc3cccc(S(N)(=O)=O)c3)c2c1C	.	27*	.	-1	2
COc1cccc(NC(=O)c2ccccc2Br)c1	.	-3	-1	-2	.
Cc1cc(N2CCN(C(=O)OC(C)(C)C)C[C@H]2C)ccc1N1CC[C@@H](O)C1	.	-1	.	-4	.
CC(C)(C)NC(=O)C(C1CC1)n1c(-c2ccccc2)nc2ccccc21 (stereo unspecified)	.	-1	.	6	.
O=C(COc1ccc(Cl)cc1)Nc1ccc(C(=O)NCc2cccnc2)cc1	-4	.	-1	.	.

High-throughput results as filed in PubChem BioAssay.
